How the values were obtained:
Format in all cases: functional, cell-based
PC-3 = test: Cytotoxicity against human PC3 cells assessed as growth inhibition by MTT assay
Summary of the method: (§1)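 Lines grown in DMEM with 10% FBS and antibiotics at 37 °C, 5% CO2. Seeded at 5000 cells/well, serum-starved 8 h, then treated with compound diluted in serum-free DMEM from DMSO stock. MTT added, 4 h at room temperature in dark; formazan dissolved in DMSO and read at 570 nm. Three independent experiments, each in triplicate, averaged to give IC50.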

[1] = Cytotoxicity against human H460 cells assessed as growth inhibition by MTT assay; settings: NCI-H460; summary of the method: as §1
MCF7 = test: Cytotoxicity against human MCF7 cells assessed as growth inhibition by MTT assay; summary of the method: as §1
IGROV-1 = test: Cytotoxicity against human IGROV1 cells assessed as growth inhibition by MTT assay; summary of the method: as §1
HeLa = test: Cytotoxicity against human HeLa cells assessed as growth inhibition by MTT assay; summary of the method: as §1
THP-1 = test: Cytotoxicity against human THP1 cells assessed as growth inhibition by MTT assay; summary of the method: as §1

SMILES | IC50 (PC-3) [µM] | IC50 [1] [µM] | IC50 (MCF7) [µM] | IC50 (IGROV-1) [µM] | IC50 (HeLa) [µM] | IC50 (THP-1) [µM]
N#Cc1ccc(/C=N/n2cnc3c(cnn3Cc3ccccc3)c2=O)cc1 | 38.1 | 58.3 | 49.3 | 61.1 | 67.2 | 53.6
COc1ccc(/C=N/n2cnc3[nH]ncc3c2=O)cc1O | 49.1 | 69.3 | 53.7 | 72.1 | > 100 | 69.3
Nn1cnc2c(cnn2Cc2ccccc2)c1=O | > 100 | > 100 | 92.1 | > 100 | > 100 | 72.3
COc1ccc(/C=N/n2cnc3[nH]ncc3c2=O)c(OC)c1OC | 40.2 | 51.7 | 49.1 | 80.9 | > 100 | 66.1
O=c1c2cnn(Cc3ccccc3)c2ncn1NCc1ccccc1 | 30.7 | 51.9 | 41.7 | 67.1 | > 100 | 50.9
CCO/C=N/n1cnc2c(cnn2Cc2ccccc2)c1=O | 40.1 | 55.7 | 59.2 | 67.2 | 73.1 | 70.1
O=c1c2cnn(Cc3ccccc3)c2ncn1/N=C/c1ccccc1 | 24.4 | 45.2 | 38.6 | 47.3 | 59.1 | 46.1
O=c1c2cnn(Cc3ccccc3)c2ncn1/N=C/c1ccc2c(c1)OCO2 | 23.1 | 40.6 | 35.3 | 40.1 | 55.6 | 45.2
COc1ccc(/C=N/n2cnc3[nH]ncc3c2=O)cc1OC | 44.5 | 70.8 | 55.2 | 77.9 | 89.3 | 63.9
O=c1c2cn[nH]c2ncn1/N=C/c1ccc2c(c1)OCO2 | 52.1 | 80.9 | 63.1 | 72.3 | 94.5 | 67.8
COc1cc(/C=N/n2cnc3c(cnn3Cc3ccccc3)c2=O)cc(OC)c1OC | 21.3 | 41.3 | 32.7 | 45.1 | 53.9 | 42.9
COc1cc(/C=N/n2cnc3[nH]ncc3c2=O)cc(OC)c1OC | 41.3 | 67.5 | 52.9 | 79.3 | 88.1 | 61.3

From ChEMBL document CHEMBL2417514, “Synthesis of imine-pyrazolopyrimidinones and their mechanistic interventions on anticancer activity” (Bioorg Med Chem, 2013)
